Results of several laboratories.
Compare with care: the assays were run in different laboratories.
Target: Dual specificity mitogen-activated protein kinase kinase 5 (MAP2K5, Homo sapiens, UniProt Q13163)
Sequence (Q13163 1-448, as in one of the studies): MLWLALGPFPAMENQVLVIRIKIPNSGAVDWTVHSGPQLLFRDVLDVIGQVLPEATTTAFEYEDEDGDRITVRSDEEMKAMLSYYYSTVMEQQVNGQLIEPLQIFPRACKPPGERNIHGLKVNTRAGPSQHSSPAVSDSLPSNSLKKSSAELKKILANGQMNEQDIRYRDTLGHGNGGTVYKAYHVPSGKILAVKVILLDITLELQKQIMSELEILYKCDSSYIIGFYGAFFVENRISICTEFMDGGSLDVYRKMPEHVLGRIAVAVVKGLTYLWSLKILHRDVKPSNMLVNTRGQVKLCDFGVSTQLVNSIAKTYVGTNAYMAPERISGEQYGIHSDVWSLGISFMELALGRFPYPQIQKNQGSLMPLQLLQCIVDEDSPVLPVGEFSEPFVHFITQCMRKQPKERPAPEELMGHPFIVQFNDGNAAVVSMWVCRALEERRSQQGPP

SMILES	test	setting	endpoint	result
CC1=C(C#N)C(c2ccc3c(c2)c(NC(=O)c2ccccc2C)nn3C)C(C#N)=C(C)N1	cell-free assay, competition with immobilised ligand	1 µM	remaining binding	79%
O=C(Nc1cnn(-c2csc(C(=O)NC3COC3)c2)c1)Nc1ccccc1Cl	enzyme activity, inhibitor	5 µM	remaining activity	98.2%
CC(C)(O)c1cncc(-c2nc3ccc(F)cc3n2C2CC2)c1	cell-free assay, competition with immobilised ligand	1 µM	remaining binding	100%
Cc1sc(C(=O)NC2COC2)cc1-n1cc(NC(=O)Nc2c(F)cccc2Cl)cn1	enzyme activity, inhibitor	10 µM	remaining activity	96.8%
CC(C)(C)c1nc(-c2cccc(NS(=O)(=O)c3c(F)cccc3F)c2F)c(-c2ccnc(N)n2)s1	enzyme activity, inhibitor, radiometric	1 µM	remaining activity	90%
COc1cccc2c(NCc3ccccc3)nc(-n3c(N)nc4ccccc43)nc12	target engagement in cells, inhibitor, chemoproteomics	20 mM	inhibition	6.7%
CC(C)(C)c1nc2c(s1)c1nc(N)ncc1c1ccc(NS(=O)(=O)c3c(F)cccc3F)c(F)c12	enzyme activity, inhibitor, radiometric	1 µM	remaining activity	80%
CCCCNc1ncc2c(-c3ccc(F)cc3)nn(C[C@H]3CC[C@H](N)CC3)c2n1	target engagement in cells, inhibitor, chemoproteomics	20 mM	inhibition	83%
Cc1ccc(C(=O)Nc2ccc(CN3CCN(C)CC3)c(C(F)(F)F)c2)cc1C#Cc1cnc2cccnn12	enzyme activity, inhibitor	23.5 nM	remaining activity	2.4%
Nc1ncnc2occ(-c3ccc(NC(=O)Nc4cc(C(F)(F)F)ccc4F)cc3)c12	cell-free assay, inhibitor	20 µM	remaining signal	0.15%
